Screens deposited in PubChem BioAssay by The Scripps Research Institute Molecular Screening Center.
LYPLA1 counter = blocks human lysophospholipase 1, a PME1 counter-screen. inhibition, % at 5.9 µM. actives 0.16% (n = 320,000). recombinant LYPLA1, FP-Rh probe fluorescence polarization. O75608;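 active means inhibition above the mean of all tested compounds plus 3 SD, set per campaign, cut at about 14% in these data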;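 further: inhibitors block serine hydrolase probe labeling of LYPLA1 so polarization falls; 0% = enzyme with DMSO and 100% = wells lacking LYPLA1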
Target sequence (O75608 whole entry, looked up): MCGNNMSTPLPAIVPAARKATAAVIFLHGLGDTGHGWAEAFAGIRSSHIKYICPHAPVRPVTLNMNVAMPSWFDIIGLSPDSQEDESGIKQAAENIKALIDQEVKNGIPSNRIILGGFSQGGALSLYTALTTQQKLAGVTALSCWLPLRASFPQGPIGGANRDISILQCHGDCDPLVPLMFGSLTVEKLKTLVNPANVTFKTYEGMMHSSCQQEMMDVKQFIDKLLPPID
LYPLA2 counter = LYPLA2 (human) inhibition in PME1 counter-screen | inhibition, % at 5.9 µM | recombinant LYPLA2, FP-Rh probe fluorescence polarization | actives 0.38% (n = 320,000) | O95372;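 active means inhibition above the screen-wide mean plus 3 SD, limit set per campaign, cut at about 26% in these data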;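 further: 0% = LYPLA2 with DMSO and 100% = wells lacking LYPLA2 enzyme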
Target sequence (O95372 whole entry, looked up): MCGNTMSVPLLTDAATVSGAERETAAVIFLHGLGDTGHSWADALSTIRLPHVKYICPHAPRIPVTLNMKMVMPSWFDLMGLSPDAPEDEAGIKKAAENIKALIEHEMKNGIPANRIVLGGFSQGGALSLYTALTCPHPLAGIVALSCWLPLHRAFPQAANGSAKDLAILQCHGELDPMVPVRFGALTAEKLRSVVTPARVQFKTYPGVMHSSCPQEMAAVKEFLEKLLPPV
procasp3 activ = procaspase-3 (human) activation. P42574. recombinant procaspase-3 D3A, Ac-DEVD-pNA absorbance 405 nm. actives 0.11% (n = 330,000). activation, % at 8.5 µM. AID 463141;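 active means activation above the mean of all tested compounds plus 3 SD, cut at about 21% in these data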;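 further: 0% = DMSO alone and 100% = DMSO wells spiked with extra 5 µM PC-3 D3A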
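Evaluation: percent activation relative to control range; Material: Procaspase-3 D3A mutant, all three cleavage aspartates alanine; Compound: single dose, 8.5 µM nominal compound, 0.8% DMSO; Replication: one well per compound; Signal: absorbance at 405 nm, 0 and 120 min; Schedule: 1 h preincubation plus 2 h reaction at 25 °C.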
PREPL inhibitor = inhibitors of human prolyl oligopeptidase-like enzyme PREPL. AID 2751. recombinant PREPL, fluorescence polarization activity-based probe. actives 0.68% (n = 320,000). inhibition, % at 5.96 µM. Q4J6C6; in the data active means inhibition above about 43%;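 further: 0% = enzyme with DMSO and 100% = wells lacking enzyme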
proCasp7 act = counter-screen: procaspase-7 (human) activation; P55210; recombinant procaspase-7, Ac-DEVD-pNA absorbance 405 nm; D23A/D198A/D206A triple mutant, cannot self-cleave; scale: DMSO 0, 5 µM enzyme 100; activation, % at 8.5 µM; actives 0.093% (n = 330,000);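 active means percent activation above the screen-wide mean plus 3 SD, cut at about 25% in these data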
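Detection: p-Nitroaniline absorbance at 405 nm, read at 0 and 120 min; system: Uncleavable procaspase-7 mutant enzyme; evaluation: % activation from two-timepoint absorbance difference, scaled to controls; times: 1 h enzyme–compound preincubation and 2 h substrate reaction, both 25 °C; buffer or medium: Zinc-free HEPES pH 7.4 with 300 mM NaCl, 0.01% Triton X-100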
Numbers without * were called inactive; · = not tested or not shown. Hits are enriched below; roughly 1% of the tested compounds scored in any of these assays.

SMILES	LYPLA1 counter	LYPLA2 counter	procasp3 activ	PREPL inhibitor	proCasp7 act
Cc1ccc(C)c(N2CCN(C(=O)C3CCCN(S(=O)(=O)c4cnc[nH]4)C3)CC2)c1 (stereo not given)	0.1	0.6	1.6	2.9	3.3
O=C(O)C1CCCCC1C(=O)Nc1ccccc1Nc1ccccc1 (stereo not given)	-3.8	-6.8	-4.6	-13.8	-16.8
CCn1c(CNc2ccc(Cl)cc2)nnc1SCc1ccc(C)cc1	5.8	5.3	-6.4	9.2	7.9
CCOC(=O)c1[nH]c2ccc(OC)cc2c1NC(=S)N1CCN(c2ccccc2)CC1	-0.5	4.0	-13.0	57.5*	-11.9
N=c1n(CCN2CCCCC2)c2ccccc2n1CC(O)c1ccc(Cl)c(Cl)c1 (stereo not given)	5.3	3.1	-5.9	49.9*	1.0
CC/C=C/C(=O)N1CC2(CC(c3cccc(NC(=O)CC(c4ccccc4)c4ccccc4)c3)=NO2)C[C@@H]1C(N)=O (stereo not given in full)	-6.8	-10.4	-5.5	-5.1	-6.0
C(=Nc1cccc2c(N=Cc3ccco3)cccc12)c1ccco1	4.1	3.1	-11.8	55.0*	-13.9
CCCCn1c(/C=N/Nc2nc3ccccc3[nH]2)nc2ccccc21	-7.1	3.0	25.4*	18.3	2.3
Cc1ccc(OCC(=O)N(C)CCc2ccccn2)cc1	-2.6	-2.2	4.2	1.1	-5.9
Cc1cccc(NCc2ccccc2O)n1	4.3	6.1	4.6	-8.2	-2.2
COc1ccc(NC(=O)CSc2ccc3nnc(-c4cccnc4)n3n2)c(OC)c1	-0.3	2.4	-4.7	45.4*	10.0
Cc1nnc(N/N=C/c2cccc(C(F)(F)F)c2)n1N	-0.5	-4.2	-6.0	2.9	-14.6
O=C(O)/C=C/C(=O)N1CCN(c2ccc(F)cc2)CC1	2.4	2.5	-1.7	8.6	-1.3
CCc1ccc(OC(=O)Cc2ccc(OC)c(S(=O)(=O)N3CCOCC3)c2)cc1	-1.3	3.8	1.7	34.3	0.6
C#CCOCCOCCOCCNc1nc(N2CCN(C(=O)[C@H](CCC(=O)O)n3cc(C(N)CC(C)C)nn3)CC2)nc(N2CCN(C(=O)[C@H](Cc3cc4ccccc4[nH]3)n3cc(C(N)[C@H](C)CC)nn3)CC2)n1 (stereo not given in full)	-1.9	-2.4	-1.4	23.8	6.4
Cc1ccc2[nH]c3c(c2c1)CCC3=O	5.4	4.3	1.2	4.7	-2.8
C#CCOCCOCCOCCNc1nc(N2CCN(C(=O)CCCCCCCCCCNC(=O)[C@H](CCCCN)n3cc(C[C@@H](C)CC)nn3)CC2)nc(N2CCN(C(=O)CCCCCCCCCCNC(=O)[C@H](CCCN=C(N)N)n3cc(C[C@@H](C)CC)nn3)CC2)n1	-5.3	-7.2	-3.3	66.2*	5.7
CC1CCN(C(=O)CCc2ccc(Oc3cc([N+](=O)[O-])cc([N+](=O)[O-])c3)cc2)CC1	4.2	36.8*	-6.3	16.6	-1.0
N=c1n(CCN2CCCCC2)c2ccccc2n1CC(=O)c1ccc(Cl)c(Cl)c1	-8.3	-15.8	0.4	43.2*	-8.7
CCOc1ccc(CNc2ccc(N3CCCC3)cc2)cc1	-0.1	4.0	-3.8	43.9*	-10.6
CCOC(=O)c1ccc(N2NC(=O)/C(=C/c3ccc(OC(=O)c4ccco4)c(OC)c3)C2=O)cc1	0.5	5.2	-3.9	42.1	-14.8
COc1ccc(N2CCN(c3nc4c(c(=O)[nH]c(=O)n4C)n3Cc3cccc(C)c3)CC2)cc1	3.6	6.8	-3.9	50.8*	7.0
COc1ccc(C(C(=O)NC(C)(C)C)N(C(=O)CCC(=O)Nc2cc(C)on2)c2cc(C)cc(C)c2)cc1 (stereo not given)	2.2	3.3	0.6	4.2	10.2
COC(=O)CN(c1ccccc1[N+](=O)[O-])S(=O)(=O)c1ccccc1	2.2	5.0	1.1	9.4	1.3
CCOC(=O)c1cnc(-n2cc(C)cn2)nc1NCc1ccc2c(c1)OCO2	-0.4	-0.2	6.6	58.4*	9.1
SMILES	LYPLA1 counter	LYPLA2 counter	procasp3 activ	PREPL inhibitor	proCasp7 act
Cc1ccc(CCNC(=O)C2CCCN(S(=O)(=O)c3c(C)nn(C)c3C)C2)cc1 (stereo not given)	-0.5	4.2	9.9	4.9	4.0
Brc1ccc(CSc2ccc3nnc(-c4ccccn4)n3n2)cc1	-1.1	5.7	-3.9	45.1*	0.9
CCOc1ccc(-c2c(C(=O)N/N=C(\C)c3ccncc3)nnn2-c2nonc2N)cc1	-0.2	-4.0	7.4	8.5	-4.8
O=C(C1CCN(c2ccc(N3CCOCC3)nn2)CC1)N1CCN(c2ccc(F)cc2)CC1	2.9	5.4	2.2	65.2*	-1.4
CC(=O)c1cc(Cc2csc(C(C)=O)c2)cs1	2.2	8.3	5.3	52.7*	-4.5
CC(CSc1nnnn1-c1ccccc1)Cn1c(N2CCCC2)nc2c1c(=O)[nH]c(=O)n2C (stereo not given)	-2.2	-2.1	4.2	45.7*	-0.2
COC(=O)c1ccccc1NC(=S)N1CCN(c2ccccc2)CC1	-0.1	5.0	2.2	-2.8	-7.0
COc1ccc(/C=C/C(=O)NCCCc2ccccc2)cc1	2.5	9.8	17.1	-8.0	3.9
CC(C)(C)c1ccc(OCC(=O)NNC(=S)NC(=O)c2ccccc2[N+](=O)[O-])c(Br)c1	3.9	26.7*	5.1	0.9	-10.9
Cc1nnc(NC(=O)CSc2nnc(-c3ccco3)o2)s1	1.8	-0.7	-2.2	-1.1	-7.0
CC(CNC(=O)CCn1ccc2cc(S(=O)(=O)N3CCCC3)ccc21)c1ccccc1 (stereo not given)	-0.6	0.2	-2.2	5.1	-2.6
Brc1cccc(CNc2nc3ccccc3n2CCN2CCCCC2)c1	2.4	1.1	3.5	51.7*	5.4
CC(=O)Nc1ccc(N2CCc3c(C)c(C#N)c4nc5ccccc5n4c32)cc1	0.8	3.2	64.9*	-0.9	89.6*
COC(=O)c1cc(OC)c(OC)cc1NC(=S)N1CCN(c2ccccc2)CC1	-0.7	7.0	4.1	47.4*	-2.1
Cc1cccc(Oc2cc(N)cc([N+](=O)[O-])c2)c1	2.5	31.2*	5.4	7.5	5.1
CCn1c(N2CCC(Cc3ccccc3)CC2)nc2c1c(=O)[nH]c(=O)n2C	0.1	5.9	1.6	57.1*	13.7
Nc1ccc2nc(N3CCOCC3)sc2c1	0.1	7.9	4.0	46.5*	5.3
COc1cc(NS(=O)(=O)c2ccc(NC(=O)C34CC5CC(CC(C5)C3)C4)cc2)ncn1	-2.1	1.3	2.8	-5.2	8.1
Cc1ccc(-c2noc(C3CCCN(S(=O)(=O)c4ccc5ccccc5c4)C3)n2)o1 (stereo not given)	-5.1	-8.1	6.5	-18.3	-7.5
COc1cccc(-c2csc(N3CCN(CC(=O)Nc4ccc5c(c4)OCO5)CC3)n2)c1	-6.5	5.2	5.3	54.6*	-5.7
CCOc1cc(/C=C(\C#N)c2[nH]nc(N)c2C#N)ccc1O	-4.2	2.3	-11.1	51.6*	-4.8
CCO[C@@H]1OC(C(=O)N2CCN(Cc3ccc4c(c3)OCO4)CC2)=C[C@H](c2ccc3c(c2)OCO3)[C@H]1CCCO	0.4	3.2	5.2	27.8	1.5
CCCCn1c(CCC)nc([N+](=O)[O-])c1Sc1ccc(Cl)cn1	-7.4	-12.2	0.6	-257.6	-1.6
O=C(c1cc2c(s1)CCCC2)n1cccn1	4.0	18.6	5.2	68.0*	-3.0
